ChEMBL document CHEMBL1811814, “Synthesis and evaluation of indole, pyrazole, chromone and pyrimidine based conjugates for tumor growth inhibitory activities--development of highly efficacious cytotoxic agents” (Eur J Med Chem, 2010)

What was measured:
Type in all cases: functional
Set-up in all cases: scale not given: the % may be the effect or the level left
[1] = system: KM12; assay: Growth inhibition of human KM12 cells assessed tumor cell growth at 10^-5 M
Method in brief: (§1)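 NCI 60-human-tumor-cell-line panel screen. Each compound was tested at a single concentration of 10^-5 M, and percent growth of tumor cells was recorded for each cell line. Growth inhibition was expressed from these percent-growth values.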

[2] = system: MCF7; assay: Growth inhibition of human MCF7 cells assessed tumor cell growth at 10^-5 M; method in brief: as §1
[3] = system: HOP-62; assay: Growth inhibition of human HOP62 cells assessed tumor cell growth at 10^-5 M; method in brief: as §1
[4] = system: NCI/ADR-RES; assay: Growth inhibition of human NCI/ADR-RES cells assessed tumor cell growth at 10^-5 M; method in brief: as §1
[5] = system: NCI-H226; assay: Growth inhibition of human NCI-H226 cells assessed tumor cell growth at 10^-5 M; method in brief: as §1
[6] = system: T47D; assay: Growth inhibition of human T47D cells assessed tumor cell growth at 10^-5 M
Method in brief: (§2)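 Single-dose screen at 10^-5 M across the 60 human tumor cell line panel, run to NCI standards. The value is the percent growth of each cell line in the presence of compound. Compounds active at this dose moved on to five-concentration testing (10^-4 to 10^-8 M).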

[7] = system: Malme-3M; assay: Growth inhibition of human MALME-3M cells assessed tumor cell growth at 10^-5 M; method in brief: as §1
[8] = system: NCI-H522; assay: Growth inhibition of human NCI-H522 cells assessed tumor cell growth at 10^-5 M; method in brief: as §1
[9] = system: SNB-19; assay: Growth inhibition of human SNB19 cells assessed tumor cell growth at 10^-5 M; method in brief: as §2
[10] = system: SN12C; assay: Growth inhibition of human SN12C cells assessed tumor cell growth at 10^-5 M; method in brief: as §1
[11] = system: MOLT-4; assay: Growth inhibition of human MOLT4 cells assessed tumor cell growth at 10^-5 M; method in brief: as §1
[12] = system: U-251; assay: Growth inhibition of human U251 cells assessed tumor cell growth at 10^-5 M; method in brief: as §2
[13] = system: NCI-H23; assay: Growth inhibition of human NCI-H23 cells assessed tumor cell growth at 10^-5 M; method in brief: as §1
[14] = system: K562; assay: Growth inhibition of human K562 cells assessed tumor cell growth at 10^-5 M; method in brief: as §1
[15] = system: MDA-MB-231; assay: Growth inhibition of human MDA-MB-231 cells assessed tumor cell growth at 10^-5 M; method in brief: as §1
[16] = system: A498; assay: Growth inhibition of human A498 cells assessed tumor cell growth at 10^-5 M; method in brief: as §1
[17] = system: 786-0; assay: Growth inhibition of human 786-0 cells assessed tumor cell growth at 10^-5 M; method in brief: as §1
[18] = system: UACC-62; assay: Growth inhibition of human UACC62 cells assessed tumor cell growth at 10^-5 M; method in brief: as §2
[19] = system: HCC 2998; assay: Growth inhibition of human HCC2998 cells assessed tumor cell growth at 10^-5 M; method in brief: as §1
[20] = system: NCI-H322M; assay: Growth inhibition of human NCI-H322M cells assessed tumor cell growth at 10^-5 M; method in brief: as §1
[21] = system: ACHN; assay: Growth inhibition of human ACHN cells assessed tumor cell growth at 10^-5 M; method in brief: as §1
[22] = system: EKVX; assay: Growth inhibition of human EKVX cells assessed tumor cell growth at 10^-5 M; method in brief: as §1
[23] = system: LOX IMVI; assay: Growth inhibition of human LOXIMVI cells assessed tumor cell growth at 10^-5 M; method in brief: as §1
[24] = system: HOP-92; assay: Growth inhibition of human HOP92 cells assessed tumor cell growth at 10^-5 M; method in brief: as §1
[25] = system: M14; assay: Growth inhibition of human M14 cells assessed tumor cell growth at 10^-5 M; method in brief: as §1
[26] = system: UACC-257; assay: Growth inhibition of human UACC257 cells assessed tumor cell growth at 10^-5 M; method in brief: as §2
[27] = system: MDA-MB-435; assay: Growth inhibition of human MDA-MB-435 cells assessed tumor cell growth at 10^-5 M; method in brief: as §1
[28] = system: SW-620; assay: Growth inhibition of human SW620 cells assessed tumor cell growth at 10^-5 M; method in brief: as §2
[29] = system: SF-295; assay: Growth inhibition of human SF295 cells assessed tumor cell growth at 10^-5 M; method in brief: as §1
[30] = system: SF-268; assay: Growth inhibition of human SF268 cells assessed tumor cell growth at 10^-5 M; method in brief: as §1
[31] = system: RXF 393; assay: Growth inhibition of human RXF393 cells assessed tumor cell growth at 10^-5 M; method in brief: as §1
[32] = system: A549; assay: Growth inhibition of human A549 cells assessed tumor cell growth at 10^-5 M; method in brief: as §1
[33] = Growth inhibition of human […] cells assessed tumor cell growth at 10^-5 M; method in brief: as §1
[34] = system: OVCAR-3; assay: Growth inhibition of human OVCAR3 cells assessed tumor cell growth at 10^-5 M; method in brief: as §1
[35] = system: HCT-15; assay: Growth inhibition of human HCT15 cells assessed tumor cell growth at 10^-5 M; method in brief: as §1
[36] = system: SK-MEL-5; assay: Growth inhibition of human SK-MEL-5 cells assessed tumor cell growth at 10^-5 M; method in brief: as §1
[37] = system: CAKI-1; assay: Growth inhibition of human Caki1 cells assessed tumor cell growth at 10^-5 M; method in brief: as §1
[38] = system: SNB-75; assay: Growth inhibition of human SNB75 cells assessed tumor cell growth at 10^-5 M; method in brief: as §2
[39] = Growth inhibition of human Hs 578T cells assessed tumor cell growth at 10^-5 M; method in brief: as §1
[40] = system: BT-549; assay: Growth inhibition of human BT549 cells assessed tumor cell growth at 10^-5 M; method in brief: as §1
[41] = system: SK-MEL-28; assay: Growth inhibition of human SK-MEL-28 cells assessed tumor cell growth at 10^-5 M; method in brief: as §1
[42] = system: COLO 205; assay: Growth inhibition of human COLO205 cells assessed tumor cell growth at 10^-5 M; method in brief: as §1
[43] = system: HL-60(TB); assay: Growth inhibition of human HL-60(TB) cells assessed tumor cell growth at 10^-5 M
Method in brief: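 HL-60(TB), part of the 60-line panel, tested at a single concentration of 10^-5 M. The read-out is percent tumor cell growth relative to untreated growth.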

[44] = system: HCT-116; assay: Growth inhibition of human HCT116 cells assessed tumor cell growth at 10^-5 M; method in brief: as §1
[45] = system: PC-3; assay: Growth inhibition of human PC3 cells assessed tumor cell growth at 10^-5 M; method in brief: as §1
[46] = system: SK-MEL-2; assay: Growth inhibition of human SK-MEL-2 cells assessed tumor cell growth at 10^-5 M; method in brief: as §1
[47] = system: IGROV-1; assay: Growth inhibition of human IGROV1 cells assessed tumor cell growth at 10^-5 M; method in brief: as §1
[48] = system: OVCAR-8; assay: Growth inhibition of human OVCAR8 cells assessed tumor cell growth at 10^-5 M; method in brief: as §1
[49] = system: OVCAR-5; assay: Growth inhibition of human OVCAR5 cells assessed tumor cell growth at 10^-5 M; method in brief: as §1
[50] = system: MDA-MB-468; assay: Growth inhibition of human MDA-MB-468 cells assessed tumor cell growth at 10^-5 M; method in brief: as §1
[51] = system: DU-145; assay: Growth inhibition of human DU145 cells assessed tumor cell growth at 10^-5 M; method in brief: as §1
[52] = system: HT-29; assay: Growth inhibition of human HT-29 cells assessed tumor cell growth at 10^-5 M; method in brief: as §1
[53] = system: SF-539; assay: Growth inhibition of human SF539 cells assessed tumor cell growth at 10^-5 M; method in brief: as §1
[54] = system: TK-10; assay: Growth inhibition of human TK10 cells assessed tumor cell growth at 10^-5 M; method in brief: as §2
[55] = system: SK-OV-3; assay: Growth inhibition of human SKOV3 cells assessed tumor cell growth at 10^-5 M; method in brief: as §1
[56] = system: CCRF-CEM; assay: Growth inhibition of human CCRF-CEM cells assessed tumor cell growth at 10^-5 M; method in brief: as §1
[57] = system: OVCAR-4; assay: Growth inhibition of human OVCAR4 cells assessed tumor cell growth at 10^-5 M; method in brief: as §1
[58] = system: UO-31; assay: Growth inhibition of human UO31 cells assessed tumor cell growth at 10^-5 M; method in brief: as §2
[59] = system: NCI-H460; assay: Growth inhibition of human NCI-H460 cells assessed tumor cell growth at 10^-5 M; method in brief: as §1
[60] = system: SR; assay: Growth inhibition of human SR cells assessed tumor cell growth at 10^-5 M; method in brief: as §2

Cc1ccc(S(=O)(=O)n2cc(/C=C3\C(=O)Nc4ccccc43)c3ccccc32)cc1
Activity [1]: 97%
Activity [2]: 56.6%
Activity [3]: 98.5%
Activity [4]: 92.1%
Activity [5]: 86.3%
Activity [6]: 77.3%
Activity [7]: 111%
Activity [8]: 111.2%
Activity [9]: 85.2%
Activity [10]: 88.3%
Activity [11]: 95.7%
Activity [12]: 86.4%
Activity [13]: 89.8%
Activity [14]: 85%
Activity [15]: 66.4%
Activity [16]: 102%
Activity [17]: 99.7%
Activity [18]: 64%
Activity [19]: 98.6%
Activity [20]: 106.5%
Activity [21]: 82.2%
Activity [22]: 93.8%
Activity [23]: 82.7%
Activity [24]: 67.4%
Activity [25]: 96%
Activity [26]: 84%
Activity [27]: 93.2%
Activity [28]: 103%
Activity [29]: 97.1%
Activity [30]: 88.4%
Activity [31]: 97.6%
Activity [32]: 88.2%
Activity [33]: 80.7%
Activity [34]: 83.7%
Activity [35]: 79.5%
Activity [36]: 84.9%
Activity [37]: 53.7%
Activity [38]: 73.4%
Activity [39]: 92.2%
Activity [40]: 97.5%
Activity [41]: 86.8%
Activity [42]: 54.4%
Activity [43]: 100.6%
Activity [44]: 92.5%
Activity [45]: 92.8%
Activity [46]: 86.6%
Activity [47]: 73%
Activity [48]: 91.2%
Activity [49]: 87.3%
Activity [50]: 117.2%
Activity [51]: 101.5%
Activity [52]: 104.5%
Activity [53]: 93.1%
Activity [54]: 117.8%
Activity [55]: 99.1%
Activity [56]: 95.6%
Activity [57]: 70.1%
Activity [58]: 60.9%
Activity [59]: 97.3%

O=C1/C(=C\c2cn(Cc3ccccc3)c3ccccc23)c2ccccc2N1Cc1ccccc1
Activity [1]: 87.9%
Activity [2]: 3.6%
Activity [3]: 90.9%
Activity [4]: 92%
Activity [6]: 57%
Activity [7]: 121.4%
Activity [8]: 31.8%
Activity [9]: 106.1%
Activity [10]: 104%
Activity [11]: 98.9%
Activity [12]: 92.9%
Activity [13]: 88.6%
Activity [14]: 95.2%
Activity [15]: 100.6%
Activity [16]: 96.6%
Activity [17]: 99.1%
Activity [18]: 82.6%
Activity [20]: 103.8%
Activity [21]: 85.4%
Activity [22]: 85.2%
Activity [23]: 84%
Activity [25]: 96.6%
Activity [27]: 110.5%
Activity [28]: 97.1%
Activity [29]: 108.8%
Activity [30]: 92.3%
Activity [31]: 73.5%
Activity [32]: 81.6%
Activity [33]: 76.9%
Activity [34]: 84.3%
Activity [35]: 77.7%
Activity [36]: 84.4%
Activity [37]: 72%
Activity [38]: 89.5%
Activity [39]: 96%
Activity [60]: 96.6%
Activity [41]: 104.8%
Activity [42]: 89.8%
Activity [43]: 103.6%
Activity [44]: 64.7%
Activity [45]: 80.8%
Activity [46]: 86.4%
Activity [47]: 66.8%
Activity [48]: 88.9%
Activity [49]: 106.7%
Activity [50]: 46.6%
Activity [51]: 100.2%
Activity [52]: 90%
Activity [53]: 94.7%
Activity [54]: 85.3%
Activity [55]: 92.4%
Activity [57]: 84.4%
Activity [58]: 82.3%
Activity [59]: 88.6%
